Active and inactive are the calls of the source. The rule behind the calls is not given here.
Columns and labels:
[1] = Cytotoxicity against human BC cells; type: cell-based; conditions: for Activity: human, bc
Procedure, shortened: (§1)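 Colorimetric cytotoxicity assay on KB (oral human epidermoid carcinoma), BC (human breast cancer) and Vero (African green monkey kidney fibroblast) cells; IC50 determined, Vero tested up to 67 µM (50 µg/mL). Ellipticine used as reference standard.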

KB = experiment: Cytotoxicity against human KB cells; type: cell-based; conditions: for Activity: human, kb; procedure, shortened: as §1
Plasmodium falciparum = experiment: Antimalarial activity against Plasmodium falciparum K1; type: functional, organism-based
Procedure, shortened: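 P. falciparum K1 (multidrug-resistant strain) tested by microculture radioisotope technique; IC50 determined. Dihydroartemisinin used as reference standard.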

Vero = experiment: Cytotoxicity against African green monkey Vero cells upto 67 uM; type: cell-based; conditions: chlorocebus sabaeus; procedure, shortened: as §1

| SMILES | IC50 ([1]; Homo sapiens, BC) [µM] | IC50 (KB; Homo sapiens, KB) [µM] | IC50 (Plasmodium falciparum) [µM] | Activity (Vero) | Activity [1] | Activity (KB) | Activity (Plasmodium falciparum) |
| --- | --- | --- | --- | --- | --- | --- | --- |
| CC(C)=CCOc1ccc(C[C@H]2NC(=O)[C@@H](C)NC(=O)[C@@H](Cc3ccc(O)cc3)NC(=O)CNC(=O)[C@H](C)NC(=O)[C@H](Cc3ccccc3)OC2=O)cc1 [PAECILODEPSIPEPTIDE A] | 6.6 | 5.9 | 4.9 | Not Active |  |  |  |
| CC(C)=CCOc1ccc(C[C@@H](NC(=O)[C@@H](C)NC(=O)[C@@H](Cc2ccc(O)cc2)NC(=O)CNC(=O)[C@H](C)NC(=O)[C@@H](O)Cc2ccccc2)C(=O)O)cc1 [PAECILODEPSIPEPTIDE B] |  |  |  | Not Active | Not Active | Not Active | inactive |
| COC(=O)[C@@H](Cc1ccc(OCC=C(C)C)cc1)NC(=O)[C@@H](C)NC(=O)[C@@H](Cc1ccc(O)cc1)NC(=O)CNC(=O)[C@H](C)NC(=O)[C@@H](O)Cc1ccccc1 [PAECILODEPSIPEPTIDE C] |  |  |  | Not Active | Not Active | Not Active | inactive |
